The values below come from ChEMBL document CHEMBL2346637, “Effects of alkyl side chain modification of coenzyme Q10 on mitochondrial respiratory chain function and cytoprotection” (Bioorg Med Chem, 2013).

Assay [1] can be described thus: Effect on cellular respiration in rat RGC5 cells assessed as increase in mitochondrial oxygen consumption at 10 uM after 24 hrs by fluorescence assay relative to vehicle-treated control. The class given is functional. The essentials:
(§1)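 RGC-5 cells (DMEM, 10% FBS, phenol-red free) at 70,000 per well in 384-well oxygen biosensor plates, allowed to attach 20–30 min. Compounds added from DMSO stock via PBS dilution, final 3 or 10 µM, 0.1% DMSO. Six vehicle and six FCCP wells per plate. Incubated at 37 °C, 5% CO₂ for 1.5 or 24 h. Fluorescence read at 485/630 nm and expressed as fold change over vehicle at each time point. Two-tailed t test.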

The nature of assay [2]: Effect on cellular respiration in rat RGC5 cells assessed as increase in mitochondrial oxygen consumption at 3 uM after 24 hrs by fluorescence assay relative to vehicle-treated control. It counts as functional. An outline of the steps: as §1
Assay [3] in a line: Effect on cellular respiration in rat RGC5 cells assessed as increase in mitochondrial oxygen consumption at 3 uM after 1.5 hrs by fluorescence assay relative to vehicle-treated control. It counts as functional. An outline of the steps: as §1
Assay [4] is filed under the species Bos taurus. Nature of the assay: Inhibition of NADH oxidase in bovine heart submitochondrial particles at 10 uM after 5 mins by spectrophotometric analysis relative to untreated control. Set-up: scale not given: the % may be the effect or the level left. An outline of the steps: (§2)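 Bovine heart SMPs, stored in 0.25 M sucrose/10 mM Tris–HCl pH 7.4, were assayed at 30 µg protein/mL in 50 mM Hepes pH 7.5 with 5 mM MgCl₂ at 30 °C. SMPs pre-equilibrated with inhibitor for 5 min. NADH oxidation followed at 340 nm (ε 6.22 mM⁻¹ cm⁻¹). Initial rates taken from the linear trace and expressed relative to untreated control.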

Assay [5] has as its system CCRF-CEM. Nature of the assay: Antioxidant activity in human CEM cells assessed as suppression of diethyl maleate-induced ROS production at 1 uM incubated for 16 hrs prior to diethyl maleate challenge measured after 1 hr by DCFH-DA staining-based flow cytometric analysis relative to untreated control. It counts as functional. The essentials:
(§3)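 CEM cells (5 × 10⁵ in 1 mL) preincubated with compound 16 h at 37 °C, 5% CO₂; then 5 mM DEM for 1 h. Cells washed in PBS and loaded with 10 µM DCFH-DA for 25 min at 37 °C in the dark, then washed twice. Read by flow cytometry, 488 nm excitation, FL1-H 530 nm channel, 10,000 events after debris gating.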

Assay [6] relates to CCRF-CEM. As to the kind of experiment: Antioxidant activity in human CEM cells assessed as suppression of diethyl maleate-induced ROS production at 2.5 uM incubated for 16 hrs prior to diethyl maleate challenge measured after 1 hr by DCFH-DA staining-based flow cytometric analysis relative to untreated control. It counts as functional. An outline of the steps:
as §3

The test system of assay [7] is CCRF-CEM. As to the kind of experiment: Blockade of diethyl maleate-induced mitochondrial membrane potential collapse in human CEM cells assessed as cells with intact mitochondrial membrane potential at 0.5 uM incubated for 16 hrs prior to diethyl maleate challenge measured after 120 mins by TMRM-based flow cytometric analysis (reference value: 12%). The class given is functional. The essentials: (§4)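 Pretreatment: CEM cells (5 × 10⁵) with or without compound for 16 h, then 5 mM DEM for 120 min. Cells washed and resuspended in PBS with glucose, stained with 250 nM TMRM for 15 min at 37 °C in the dark, washed, and read at once by flow cytometry (488 nm excitation, FL2-H). 10,000 events per run. Percentage of cells with intact potential taken from the top-right quadrant. FCCP served as depolarized control. Means ± SEM of three independent experiments in duplicate.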

Assay [8] relates to CCRF-CEM. As to the kind of experiment: Cytoprotective effect in human CEM cells assessed as reduction of diethyl maleate-induced oxidative stress measured cell viability at 0.1 uM incubated for 17 hrs prior to diethyl maleate challenge measured after 6 hrs by trypan blue exclusion assay relative to untreated control. The class given is functional. An outline of the steps:
(§5)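 CEM cells seeded at 5 × 10⁵ cells/mL with compound and held 17 h at 37 °C, 5% CO₂. Oxidative stress then induced with 5 mM DEM for 6 h. Viability counted on a hemocytometer by 0.4% trypan blue exclusion and expressed as percent of untreated control (untreated = 100%). Means ± S.E.M., n = 3.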

Assay [9] concerns CCRF-CEM. Nature of the assay: Blockade of diethyl maleate-induced mitochondrial membrane potential collapse in human CEM cells assessed as cells with intact mitochondrial membrane potential at 1 uM incubated for 16 hrs prior to diethyl maleate challenge measured after 120 mins by TMRM-based flow cytometric analysis (reference value: 12%). The class given is functional. The essentials: as §4

For assay [10], the species on record is Bos taurus. Nature of the assay: Inhibition of NADH oxidase in bovine heart submitochondrial particles at 5 uM after 5 mins by spectrophotometric analysis relative to untreated control. Set-up: scale not given: the % may be the effect or the level left. The essentials:
as §2

For assay [11], the species on record is Bos taurus. Nature of the assay: Inhibition of NADH-ubiquinone oxidoreductase activity in bovine heart submitochondrial particles using coenzyme Q1 as substrate after 5 mins by spectrophotometric analysis relative to untreated control. The essentials:
(§6)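 Twelve micrograms of bovine heart SMPs incubated 5 min at 39 °C with compound in 50 mM phosphate buffer, pH 7.4, with 0.25 M sucrose, 1 mM MgCl₂, antimycin A and 2 mM KCN. Reaction started with NADH and coenzyme Q₁ (each 50 µM). Decrease in NADH absorbance read at 340 nm. IC₅₀ and maximum achievable inhibition reported.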

Assay [12] deals with CCRF-CEM. Nature of the assay: Cytoprotective effect in human CEM cells assessed as reduction of diethyl maleate-induced oxidative stress measured cell viability at 0.5 uM incubated for 17 hrs prior to diethyl maleate challenge measured after 6 hrs by trypan blue exclusion assay relative to untreated control. It counts as functional. An outline of the steps: as §5
For assay [13], the system named is CCRF-CEM. As to the kind of experiment: Cytoprotective effect in human CEM cells assessed as reduction of diethyl maleate-induced oxidative stress measured cell viability at 5 uM incubated for 17 hrs prior to diethyl maleate challenge measured after 6 hrs by trypan blue exclusion assay relative to untreated control. The class given is functional. An outline of the steps: as §5

Assay [14] can be described thus: Inhibition of NADH-ubiquinone oxidoreductase activity in bovine heart submitochondrial particles using coenzyme Q1 as substrate after 5 mins by spectrophotometric analysis. Set-up: species or system Bos taurus. The essentials:
as §6

Assay [15] is filed under the species Bos taurus. Nature of the assay: Inhibition of NADH oxidase in bovine heart submitochondrial particles at 1 uM after 5 mins by spectrophotometric analysis relative to untreated control. Set-up: scale not given: the % may be the effect or the level left. The essentials: as §2
A short description of assay [16]: Effect on cellular respiration in rat RGC5 cells assessed as increase in mitochondrial oxygen consumption at 10 uM after 1.5 hrs by fluorescence assay relative to vehicle-treated control. The class given is functional. The essentials:
as §1

In assay [17] the test system is CCRF-CEM. As to the kind of experiment: Cytoprotective effect in human CEM cells assessed as reduction of diethyl maleate-induced oxidative stress measured cell viability at 1 uM incubated for 17 hrs prior to diethyl maleate challenge measured after 6 hrs by trypan blue exclusion assay relative to untreated control. It counts as functional. The essentials:
as §5

Consider `COC1=C(OC)C(=O)C(CCCCCCCCC(C)(C)C)=C(C)C1=O`, for which the “fold change (FC)” value in [1] was determined as 1.16; in [2], 1.55; in [3], 1.08; in assay [16], 1.05. For the same compound, the figures for the activity in the assay listed under Bos taurus [4], in the assay filed under Bos taurus [10] and in the assay filed under Bos taurus [15] were 36.2%, 50.6% and 68.3%, respectively. For the same compound, the Activity with CCRF-CEM [5] amounted to 88%; in the assay with CCRF-CEM [6], 100%; in the assay with CCRF-CEM [7], 70%; in the assay with CCRF-CEM [8], 9%; in the assay with CCRF-CEM [9] it was 85%; with CCRF-CEM [12] it was 43%. Also, the Activity is 93% in the assay on CCRF-CEM [13] and 72% in the assay on CCRF-CEM [17]. Also, in the assay filed under Bos taurus [11], the Imax turned out to be 69%. Besides, in assay [14], the midpoint of inhibition, the IC50, lay at 14.7 µM.

Regarding `CCCCCCCCCCCCCCCC1=C(C)C(=O)C(OC)=C(OC)C1=O`, the “fold change (FC)” value is listed as 1.52 in [1], 1.49 in [2], 1.14 in assay [3] and 1.15 in [16]. The activity is 59.7% in the assay listed under Bos taurus [4], 66.3% in the assay listed under Bos taurus [10] and 85.2% in the assay listed under Bos taurus [15]. Moreover, the Activity in the assay with CCRF-CEM [5] is recorded as 100%; with CCRF-CEM [6], 100%; with CCRF-CEM [7] it was 86%; in the assay on CCRF-CEM [8], 82%; with CCRF-CEM [9] it was 92%; in the assay on CCRF-CEM [12] it was 87%. In addition, the Activity with CCRF-CEM [13] is reported as 94%; in the assay on CCRF-CEM [17] it was 90%. The compound also yielded an IC50 in assay [14] of more than 30 µM.

Regarding `COC1=C(OC)C(=O)C(CCCCCCCCCCC2CCCCC2)=C(C)C1=O`, the “fold change (FC)” value in assay [1] is listed as 1.51; in assay [2], 1.06; in [3], 1.17; in assay [16], 1.21. Further, the activity in the assay listed under Bos taurus [4] is 78.7%; in the assay filed under Bos taurus [10] it was 81.9%; in the assay filed under Bos taurus [15], 88.3%. The Activity is recorded as 100% with CCRF-CEM [5]; 100% with CCRF-CEM [6]; 84% in the assay on CCRF-CEM [7]; 76% in the assay with CCRF-CEM [8]; 91% with CCRF-CEM [9]; 83% with CCRF-CEM [12]. Besides, the results for the Activity in the assay on CCRF-CEM [13] and with CCRF-CEM [17] were 93% and 87%, respectively. Further, in the assay listed under Bos taurus [11], the Imax was determined as 55.4%. In assay [14], this compound registered an IC50 of 14.9 µM.

Turning to `CCCCCCCCCCC1=C(C)C(=O)C(OC)=C(OC)C1=O` [DECYLUBIQUINONE], the “fold change (FC)” value in assay [1] came to 1.08; in assay [2] it was 0.99; in [3] it was 1.19; in assay [16], 1.2. Further, the activity stood at 61.5% in the assay filed under Bos taurus [4], 83.3% in the assay filed under Bos taurus [10] and 93.5% in the assay filed under Bos taurus [15]. In addition, the Activity with CCRF-CEM [5] is 80%; with CCRF-CEM [6], 95%; in the assay on CCRF-CEM [7], 78%; in the assay on CCRF-CEM [8], 69%; in the assay with CCRF-CEM [9], 88%; in the assay on CCRF-CEM [12], 62%. The Activity in the assay on CCRF-CEM [13] is 87%; in the assay on CCRF-CEM [17] it was 79%. The IC50 in [14] was more than 30 µM.

Consider `COC1=C(OC)C(=O)C(CCCCCCCCCCO)=C(C)C1=O` [IDEBENONE], for which the “fold change (FC)” value in [1] was 0.98; in assay [2] it was 0.98; in assay [3], 1.12; in assay [16], 0.99. The activity in the assay listed under Bos taurus [4] was found to be 13.4%; in the assay filed under Bos taurus [10], 20.3%; in the assay filed under Bos taurus [15] it was 58.3%. Further, the Activity with CCRF-CEM [5] stood at 45%; in the assay on CCRF-CEM [6], 65%; in the assay on CCRF-CEM [7] it was 35%; in the assay on CCRF-CEM [8] it was 25%; in the assay on CCRF-CEM [9] it was 59%; in the assay on CCRF-CEM [12], 38%. In addition, the Activity was determined as 74% with CCRF-CEM [13] and 71% in the assay with CCRF-CEM [17]. In the assay listed under Bos taurus [11], this compound yielded an Imax of 75%. The IC50 in assay [14] came to 5.8 µM.

For the compound `COC1=C(OC)C(=O)C(CCCCCCCCCCN=[N+]=[N-])=C(C)C1=O`, the “fold change (FC)” value in assay [1] is 1.01; in assay [2] it was 1.68; in [3], 1.01; in [16], 0.97. Further, the activity in the assay listed under Bos taurus [4] stood at 64%; in the assay filed under Bos taurus [10], 75%; in the assay filed under Bos taurus [15], 89.8%. Moreover, the Activity with CCRF-CEM [5] amounted to 71%; in the assay with CCRF-CEM [6], 87%; with CCRF-CEM [7], 50%; in the assay on CCRF-CEM [8], 11%; in the assay on CCRF-CEM [9], 65%; with CCRF-CEM [12], 21%. Moreover, the Activity is recorded as 92% with CCRF-CEM [13] and 72% in the assay with CCRF-CEM [17]. In addition, the IC50 in assay [14] was more than 30 µM.
